Values after ≈ are worked out from the molar mass of the structure shown.

Test [1] concerns Bacillus subtilis. Put plainly: In vitro antibacterial activity measured against Bacillus subtilis and relative potency expressed with respect to streptonigrin. Format: functional. The procedure, abridged:
(§1)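 Agar disc-diffusion plates seeded with B. subtilis spores, six discs per plate, incubated at 37 °C for 20 h. Zones of inhibition measured and averaged over four replicates. Zone diameter varied linearly with log concentration. Slopes were fitted by regression, with standard errors of the slope calculated.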

For test [2], the system named is Bacillus subtilis. Description: Antibacterial activity against Bacillus subtilis and values were expressed as standard error for slope. Format: functional. The procedure, abridged: as §1
Test [3] relates to Bacillus subtilis. Description: In vitro antibacterial activity against Bacillus subtilis. Format: functional.
For test [4], the system named is Lepidium sativum. Put plainly: In vitro root inhibition activity using seedlings of Lepidium sativum. Format: functional, organism-based. Put shortly: (§2)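 Cress (L. sativum) seeds soaked in water 15–20 min, germinated on 0.6% agar at 27 °C in the dark for 24 h until radicles were ca. 1 cm. DMSO solutions (2000–40 μg/mL stocks, 200 μL per 20 mL agar) were set in 0.6% agar; DMSO-only controls. Eight seedlings per plate, 24 h at 27 °C in the dark. New root growth measured, duplicate runs (16 seedlings). %I = 1 − (T/C) × 100; probit analysis and linear regression gave I50.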

The test system of test [5] is Lepidium sativum. Description: In vitro root inhibition activity measured using seedlings of Lepidium sativum, and relative potency expressed with respect to streptonigrin. The test is classed as functional. Put shortly: as §2

For the molecule `COC1=C(N)C(=O)c2c(ccnc2-c2cccc([N+](=O)[O-])c2)C1=O`, the results for the Relative potency in the test on Bacillus subtilis [1] and with Lepidium sativum [5] were 0.26 and 1.96, respectively. The molecule also gave a Slope with Bacillus subtilis [2] of 4.93. In the test on Bacillus subtilis [3], this molecule showed an MIC of 5.2 µM (≈ 1.69 µg/mL). Also, the I50 in the test on Lepidium sativum [4] came to 6.43 nM ml-1.
In the case of `COC1=C(N)C(=O)c2nc(-c3nc(C(=O)O)c(C)cc3N)ccc2C1=O`, the Relative potency in the test with Bacillus subtilis [1] is recorded as 5.48; with Lepidium sativum [5], 2.3. This molecule also had a Slope in the test on Bacillus subtilis [2] of 4.75. The molecule also showed an MIC in the test on Bacillus subtilis [3] of 0.25 µM (≈ 0.0886 µg/mL). In addition, the I50 with Lepidium sativum [4] stood at 5.5 nM ml-1.
The matching figures for `COC1=C(N)C(=O)c2nc(-c3ccccn3)ccc2C1=O`: 0.1, 1.37, 10.23, 14.1 µM (≈ 3.97 µg/mL) and 9.18 nM ml-1.
Take `C/N=C1\C(=O)c2ccnc(-c3ccccc3[N+](=O)[O-])c2C(O)=C1Br`: the values for the Relative potency with Bacillus subtilis [1] and in the test on Lepidium sativum [5] were 0.2 and 1.3, respectively. This molecule gave a Slope with Bacillus subtilis [2] of 5.21. The MIC against Bacillus subtilis [3] was 6.76 µM (≈ 2.62 µg/mL). In addition, in the test on Lepidium sativum [4], the I50 came to 10 nM ml-1.
As for `C/N=C1\C(=O)c2ccnc(Cc3ccccc3)c2C(O)=C1Br`, the Relative potency in the test on Bacillus subtilis [1] is 0.09; in the test on Lepidium sativum [5], 0.42. This molecule also showed a Slope in the test with Bacillus subtilis [2] of 11.31. In addition, the MIC in the test with Bacillus subtilis [3] worked out at 16 µM (≈ 5.72 µg/mL). Moreover, the I50 with Lepidium sativum [4] is 30.05 nM ml-1.
For `COC1=C(N)C(=O)c2c(ccnc2Cc2ccccc2)C1=O`, the Relative potency is listed as 0.09 with Bacillus subtilis [1] and 0.92 with Lepidium sativum [5]. For the same molecule, the Slope in the test with Bacillus subtilis [2] came out at 11.31. This molecule also gave an MIC with Bacillus subtilis [3] of 16 µM (≈ 4.71 µg/mL). In addition, the I50 in the test on Lepidium sativum [4] is 13.7 nM ml-1.
The matching figures for `COC1=C(N)C(=O)c2nc(-c3nc(C(=O)O)c(C)c(-c4ccc(OC)c(OC)c4O)c3N)ccc2C1=O` [STREPTONIGRIN]: 1, 1, 5.51, 1.37 µM (≈ 0.694 µg/mL) and 12.65 nM ml-1.
Regarding `COC1=C(N)C(=O)c2c(ccnc2-c2ccccc2[N+](=O)[O-])C1=O`, the Relative potency in the test on Bacillus subtilis [1] was 0.15; in the test on Lepidium sativum [5], 2.09. This molecule displayed a Slope in the test with Bacillus subtilis [2] of 10.3. In addition, the minimum inhibitory concentration (MIC) against Bacillus subtilis [3] came to 9 µM (≈ 2.93 µg/mL). For the same molecule, the I50 with Lepidium sativum [4] was 6.03 nM ml-1.
The matching figures for `COC1=C(N)C(=O)c2c(ccnc2-c2cccc(N)c2)C1=O`: 0.04, 0.57, 11.7, 33.4 µM (≈ 9.86 µg/mL) and 22.37 nM ml-1.
The matching figures for `COC1=C(N)C(=O)c2c(ccnc2-c2ccccc2)C1=O`: 0.05, 1.12, 14.78, 27.2 µM (≈ 7.62 µg/mL) and 11.25 nM ml-1.
For `COC1=C(N)C(=O)c2c(ccnc2-c2ccc(N)cc2)C1=O`, the results for the Relative potency in the test with Bacillus subtilis [1] and with Lepidium sativum [5] were 0.04 and 0.82, respectively. The same molecule returned a Slope with Bacillus subtilis [2] of 12.64. This molecule yielded an MIC in the test on Bacillus subtilis [3] of 35.8 µM (≈ 10.6 µg/mL). Moreover, the I50 with Lepidium sativum [4] turned out to be 15.49 nM ml-1.
Consider `COC1=C(N)C(=O)c2c(ccnc2-c2ccccn2)C1=O`, for which the results for the Relative potency with Bacillus subtilis [1] and in the test on Lepidium sativum [5] were 0.03 and 0.99, respectively. Besides, the Slope with Bacillus subtilis [2] is given as 12.37. In the test on Bacillus subtilis [3], this molecule showed an MIC of 39.3 µM (≈ 11.1 µg/mL). In the test on Lepidium sativum [4], this molecule registered an I50 of 12.7 nM ml-1.
As to `COC1=C(N)C(=O)c2c(ccnc2-c2ccc([N+](=O)[O-])cc2)C1=O`, the I50 with Lepidium sativum [4] came to 9.41 nM ml-1. This molecule returned a Relative potency with Lepidium sativum [5] of 1.34.
Regarding `COC1=C(N)C(=O)c2c(ccnc2-c2ccccc2N)C1=O`, the Relative potency was found to be 0.08 with Bacillus subtilis [1] and 0.19 in the test on Lepidium sativum [5]. This molecule also had a Slope with Bacillus subtilis [2] of 9.2. For the same molecule, it took 17.2 µM (≈ 5.08 µg/mL) to inhibit growth against Bacillus subtilis [3] (MIC). The same molecule yielded an I50 in the test on Lepidium sativum [4] of 65 nM ml-1.

Usually MIC stands for the smallest concentration in the dilution series that meets the test's criterion for growth inhibition. Low readings indicate greater potency, high ones weaker potency.

The values are drawn from ChEMBL document CHEMBL1125263, “Streptonigrin and related compounds. 5. Synthesis and evaluation of some isoquinoline analogues” (J Med Chem, 1991).
